# Results from different studies.
# Target: cAMP-dependent protein kinase catalytic subunit PRKX (PRKX, Homo sapiens, UniProt P51817)
# Sequence (P51817 1-358, as in one of the studies): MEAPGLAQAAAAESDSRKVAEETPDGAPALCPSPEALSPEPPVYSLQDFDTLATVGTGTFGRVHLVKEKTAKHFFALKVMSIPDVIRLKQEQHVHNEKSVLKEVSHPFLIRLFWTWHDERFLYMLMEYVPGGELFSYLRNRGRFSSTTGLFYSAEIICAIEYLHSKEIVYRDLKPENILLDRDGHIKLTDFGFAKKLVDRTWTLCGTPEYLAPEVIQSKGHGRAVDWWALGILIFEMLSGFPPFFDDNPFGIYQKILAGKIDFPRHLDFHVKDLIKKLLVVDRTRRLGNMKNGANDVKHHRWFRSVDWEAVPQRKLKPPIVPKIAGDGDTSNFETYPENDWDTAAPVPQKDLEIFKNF
Structure (SMILES),read-out,method,concentration,remaining binding [%]
CO[C@H]1CC[C@H](CNc2ccc(S(=O)(=O)NC(=O)c3ccc(N4CCN(CC5=C(c6ccc(Cl)cc6)CC(C)(C)CC5)CC4)cc3Oc3cnc4[nH]ccc4c3)cc2[N+](=O)[O-])CC1,cell-free assay,competition with immobilised ligand,1 µM,100
Cc1cnc(Nc2ccc(C(=O)N3CCC(N4CCCC4)CC3)cc2)nc1-c1cc2ccccc2s1,binding,competition with immobilised ligand,1 µM,72
O=C(NCC1CCOCC1)c1n[nH]cc1NC(=O)c1c(F)cccc1F,binding,competition with immobilised ligand,1 µM,100
CNC(=O)Nc1ccc2c(c1)[C@@]1(CC2)OC(=O)N(CC(=O)N(Cc2ccc(F)cc2)[C@@H](C)C(F)(F)F)C1=O,cell-free assay,competition with immobilised ligand,1 µM,100
c1cnn2ncc(-c3ccnc(N4CCC45COC5)n3)c2c1,binding,,1 µM,68
COc1ncc2cc3ccccc3nc2c1C#N,cell-free assay,competition with immobilised ligand,5 µM,82
CCN1CCN(Cc2ccc(C(=O)Nc3ccc(C)c(Oc4ccc5c(c4)CC(=O)N5)c3)cc2C(F)(F)F)CC1,binding,competition with immobilised ligand,1 µM,100
Cc1c(NC(=O)c2cc(C(N)=O)nc3cc(F)ccc23)c(C(F)(F)F)nn1Cc1ccc(C(C)(C)C)cc1,cell-free assay,competition with immobilised ligand,1 µM,94
N[C@H]1CCN(c2nccc(-c3cnn4ncccc34)n2)C1,binding,,1 µM,100
CNC(=O)[C@@H]1CC[C@@H](n2c(-c3ccc4cnccc4c3)nc3ccc(C(=O)NCc4cccc(C(N)=O)c4)cc32)C1,binding,competition with immobilised ligand,1 µM,100
Cc1cnn2ncc(-c3ccnc(N(C)C)n3)c2c1,binding,,1 µM,85
c1cncc(-c2cccc(Nc3nccc(NC4CCCCC4)n3)c2)c1,binding,competition with immobilised ligand,10 µM,80
C[C@@H]1CCN(c2nccc(-c3cnn4ncccc34)n2)C1,binding,,1 µM,100
O=C(Nc1cnc(Oc2ccc(F)cc2)nc1)N1CCc2ncccc2[C@@H]1c1ccc(F)cc1,cell-free assay,competition with immobilised ligand,1 µM,93
COc1ccnn2ncc(-c3ccnc(N(C)C)n3)c12,binding,,1 µM,100
O=C(N[C@H]1CCCCC/C=C\C2C[C@@]2(C(=O)O)NC(=O)[C@@H]2C[C@@H](Oc3ccncc3)CN2C1=O)OC1CCCC1 (stereo partly drawn),cell-free assay,competition with immobilised ligand,1 µM,80
O=C(NCCCN1CCOCC1)c1ccc(Nc2nccc(-c3cc4ccccc4s3)n2)cc1,binding,competition with immobilised ligand,1 µM,85
COc1cnc(Nc2cccc(S(N)(=O)=O)c2)nc1N1CCN(c2ccccc2)CC1,binding,competition with immobilised ligand,1 µM,100
Cc1cc(C)c(-n2ccn3nc(-c4cccnc4)cc23)cc1NC(=O)c1cc(C#N)cc(S(F)(F)(F)(F)F)c1,cell-free assay,competition with immobilised ligand,0.1 µM,68.5
CN(c1nccc(-c2cnn3ncccc23)n1)C1CC1,binding,,1 µM,98
O=C(NCCCN1CCOCC1)c1ccc(Nc2ncc(Cl)c(-c3ccc(Cl)s3)n2)cc1,binding,competition with immobilised ligand,1 µM,100
